KCNK9 block = blocks the human KCNK9 two-pore domain potassium channel; HEK293 KCNK9, FluxOR thallium flux fluorescence; active compounds read low; 310,000 tested, 1.2% active; AID 488922; B-score at 10 µM; Q9NPC2;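 active means ratio B-score over 3 SD below the library mean, with starting fluorescence within 5 SD of its mean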;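 further: negative B-score means less thallium flux so channel inhibition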
hERG protect = shields human hERG channel from block by proarrhythmic agents. Q12809. CHO-hERG, FluxOR thallium flux, dofetilide IC70 present. 310,000 tested, 0.51% active. activation (rescue from dofetilide block), less the hit threshold, % at 10 µM;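 active means activation above the mean of controls blocked by dofetilide plus 5 SD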;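 further: thallium influx through hERG after potassium depolarization seen as dye fluorescence rise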
KCNQ1 act = human KCNQ1 channel potentiation or activation; P51787; CHO-K1 KCNQ1, thallium flux FluxOR fluorescence; active compounds read high; B-score at 10 µM; 310,000 tested, 0.35% active; AID 2648;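 active means fluorescence ratio B-score, a plate-corrected score, at least three library SD, with initial intensity B-score within 5 SD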
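Assay system: CHO-K1 cells stably expressing KCNQ1; Medium: assay buffer with matched DMSO; Also added: K+/Tl+ depolarizing stimulus; Dosing: single dose; Timing: dye 90 min, compound 20 min, room temperature; Measured by: kinetic FluxOR thallium fluorescence, 10-s 1-Hz baseline, 110-s post-stimulus read; Read-out: peak-minus-minimum fluorescence over initial fluorescence, negative-control normalized, B-scored.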
KCC2 mod = KCC2 (human) Cl- transport modulation. Q9H2X9. KCC2 cells, thallium flux FluoZin-2 fluorescence. B-score of Tl+ flux slope (higher = more flux/activation; lower = inhibition) at 10 µM. 190,000 tested, 2.2% active. AID 1456;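 active means thallium flux slope and its plate-corrected score both differing from the plate sample mean at a set confidence after two filtering rounds, in either direction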;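 further: slope of fluorescence scaled to starting intensity during 10 to 20 s after thallium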
KCNK3 block = human KCNK3 channel inhibition, primary screen. B-score at 10 µM. CHO-KCNK3 thallium flux, FluxOR fluorescence; active compounds read low. O14649. 340,000 tested, 0.84% active;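 active means B-score under library mean minus 4 SD, starting fluorescence ratio at most library mean plus 5 SD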;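 further: more negative B-score means stronger inhibition of thallium flux through KCNK3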
KCNQ1 inh = human KCNQ1 channel inhibition | CHO-K1 KCNQ1, FluxOR thallium flux fluorescence; active compounds read high | B-score at 10 µM | 310,000 tested, 1.3% active | AID 2642;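 active means compounds whose thallium flux B-score, printed positive for inhibition, exceeds three library SD while starting fluorescence stays within three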;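 further: channel opened by potassium depolarization with thallium stimulus after 20 min compound exposure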
An asterisk follows results filed as active; i = inactive; x = no result shown. A selection: hits, their analogues and other compounds. The true share with any hit is near 4.1%.

SMILES | KCNK9 block | hERG protect | KCNQ1 act | KCC2 mod | KCNK3 block | KCNQ1 inh
CCS(=O)(=O)N1CCCC(C(=O)c2ccc(OC)cc2C)C1 (stereo not given) | i | -13 | i | -1.3 | i | i
Oc1ccc(Nc2nc(-c3ccc4ccccc4c3)cs2)cc1 | i | -14 | i | 0.11 | i | i
O=C(CN1c2cccc3cccc(c23)S1(=O)=O)Nc1ccc(F)c(F)c1F | x | x | x | x | -9.4* | x
Cn1c(NNC(=O)C(c2ccccc2)c2ccccc2)cc(=O)n(C)c1=O | i | 4.9* | i | -0.47 | i | i
CCN(Cc1ccccc1)C(c1ccccn1)c1nnnn1C(C)(C)CC (stereo not given) | -8* | -5 | i | x | i | i
CCOC(=O)C1CCCN(C(=O)C2CCN(S(=O)(=O)c3c(C)noc3/C=C/c3ccccc3F)CC2)C1 (stereo not given) | i | -8 | i | x | i | i
COc1cc(OC)cc(C(=O)Nc2ccccc2C(=O)NC2CC2)c1 | x | x | x | x | i | x
COc1ccc(/C(C)=N/NC(=O)CNC(=O)/C=C\c2ccccc2OC)c(OC)c1 | i | -9 | i | x | i | i
CCOC(=O)CN(C(=O)CNC(=O)c1ccco1)C(C(=O)NC1CCCCC1)c1cccnc1 (stereo not given) | i | -10 | i | x | i | i
C=CCSC(=C(C#N)C#N)c1cc2c([nH]1)CCCC2 | i | -14 | i | -2.3 | i | 8*
Cc1ccc(NC(=O)CN2C(=O)S/C(=C\c3ccc(-c4cccc(C(=O)O)c4C)o3)C2=O)cc1 | i | 15* | i | -1.5 | x | i
CCN1CCN(Cc2c(O)ccc3c2O/C(=C\C=C\c2ccccc2)C3=O)CC1 | i | -22 | i | i | i | 6*
CN(C)C(CNC(C(=O)Nc1ccc([N+](=O)[O-])cc1Br)c1ccccc1)c1ccccc1 (stereo not given) | i | -13 | i | 0.6 | i | 9*
C/C(=N\NC(=O)c1ccco1)c1ccc(NC(=O)C(F)(F)F)cc1 | i | -8 | i | x | i | i
CC(/C=C1\SC(=S)N(c2ccc(C(=O)O)cc2)C1=O)=C\c1ccccc1 | i | 5.1* | i | -1.4 | i | i
CC(C)N(NC(=O)c1cccc2ccccc12)C(C)C | i | -4 | i | 0.08 | i | i
CCN(Cc1ccccc1)S(=O)(=O)c1ccc(C(=O)N(CCCN(C)C)c2nc3c(C)c(C)ccc3s2)cc1 | i | -19 | i | x | i | 8*
COc1ccc(C(=O)Nc2cccc(NC(=O)c3cccs3)c2)cc1OC | i | -7 | i | x | i | i
CCN=C1SC(C(=O)Nc2cccc(Br)c2)CC(=O)N1CC (stereo not given) | -7.1* | -7 | i | 1.2 | i | i
Nc1ccc2nc(SCc3ccc([N+](=O)[O-])cc3)sc2c1 | i | -8 | i | x | i | i
O=C(O)c1ccc(S(=O)(=O)NCC2CCCO2)cc1 (stereo not given) | i | -6 | i | x | i | i
Cc1cccc(S(=O)(=O)c2c(N)n(Cc3ccco3)c3nc4ccccc4nc23)c1 | i | -10 | i | -5.5* | i | 6*
C=CCNC(=S)NCC1COc2ccccc2O1 (stereo not given) | i | -8 | i | -0.97 | i | i
Cc1cccc(C(=O)NC(=S)Nc2ccccc2C(F)(F)F)c1 | i | -10 | i | 19* | i | i
C[C@H]1COC(=O)[C@@H](CC(=O)OC(C)(C)C)C/C=C\C[C@@H](CC(=O)N(CCO)Cc2ccccc2)C(=O)N1 | x | x | x | x | i | x
SMILES | KCNK9 block | hERG protect | KCNQ1 act | KCC2 mod | KCNK3 block | KCNQ1 inh
Cc1ccc(C(=O)NNC(=O)c2cccc(Br)c2)cc1 | i | 11* | i | x | i | i
COc1ccccc1NC(=O)C(=O)NNC(=O)c1ccco1 | i | 22* | 16* | 8.3* | i | i
O=C(CC1SC(=Nc2ccccc2)N(CCO)C1=O)Nc1ccccc1 (stereo not given) | i | -7 | i | -0.98 | i | i
CCOP(=O)(OCC)c1nc(-c2ccc(C)cc2)oc1N1CCOCC1 | i | -3 | i | 0.2 | i | i
CC(C)N(Cc1ccccc1)C(=O)CN1c2cccc3cccc(c23)S1(=O)=O | x | x | x | x | -10* | x
COc1ccccc1-c1noc(-c2ccccc2C(=O)Nc2ccccc2)n1 | i | -13 | i | x | i | i
CCCCCCOc1ccc(/C(C)=N/NC2=NCCN2)cc1 | i | -32 | i | x | i | 13*
Cc1cccc2c1NC(=O)C2(c1ccc(O)cc1)c1ccc(O)cc1 | i | -6 | i | 13* | i | i
Cc1sc2ncnc(N3CCN(CCOc4ccc(Cl)cc4)CC3)c2c1C | i | -14 | i | x | -11* | 11*
CCC12CN(S(=O)(=O)c3ccc(C)cc3)CC(CC)(CN(S(=O)(=O)c3ccc(C)cc3)C1)C2=O | i | -9 | i | 0.19 | -9.1* | i
Cc1sc2nc(CN3CCOCC3)nc(NS(=O)(=O)c3cc(Cl)ccc3Cl)c2c1C | x | x | x | x | i | x
Cc1c(C)n(Cc2ccc(F)cc2)c2ccc(C(=O)N3CCN(c4ccccn4)CC3)cc12 | i | -9 | i | x | i | 6*
CCN1CCN(Cc2ccc(NC(=O)c3ccc(C)c(NC(=O)C(=O)c4c[nH]c5ccccc45)c3)cc2C(F)(F)F)CC1 | i | -40 | i | -0.049 | i | 12*
CCc1ccccc1NC(=O)N1C2CCCC1CC(NC(C)=O)C2 (stereo not given) | i | 6.0* | i | -0.3 | i | i
Cc1cc(NC(=O)CSc2nc3ccccc3n2CCC#N)no1 | i | 4.9* | i | -0.95 | i | i
CNC(=O)c1ccc(NC(=O)CN2c3cccc4cccc(c34)S2(=O)=O)cc1 | i | 14* | i | x | i | i
CCOP(=O)(OCC)C1NC(=O)N(c2ccccc2)C1=O (stereo not given) | i | -1 | i | x | i | i
COc1ccccc1/C=C1\N=C(C(C)(C)C)OC1=O | i | -7 | i | x | i | i
O=C(NC(=S)NCc1ccccc1)c1cccs1 | i | 16* | 16* | x | i | i
O=C(Nc1nc(=O)c2ccccc2s1)c1ccc(Cl)cc1 | i | 43* | 36* | x | i | i
Cc1ccc2c(c1)C1CN(C)CCC1N2S(=O)(=O)c1ccccc1F (stereo not given) | x | x | x | x | i | x
COc1ccc(S(=O)(=O)n2nc(OC(=O)c3ccccc3Br)cc2N)cc1 | i | -9 | i | -1 | -9.1* | i
CCOC(=O)C1=C(CN2CCOCC2)NC(=O)NC1c1cc(C)ccc1C (stereo not given) | i | -2 | i | 0.61 | i | i
COCCNC(=S)N(CCc1c(C)[nH]c2ccc(F)cc12)Cc1cccs1 | i | -6 | i | -0.27 | i | i

Source: PubChem BioAssay
